Columns and labels:
[1] = target: Estrogen receptor (Bos taurus) (UniProt Q9XSB5+P49884); assay: Relative binding affinity for the calf uterine estrogen receptor measured as the ratio of molar concentration of 17-beta-estradiol (E2) and inhibitor required to decrease the amount of bound [3H]E2 by 50%; assay type: protein assay
In short: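 Competitive binding in calf uterine cytosol with 5×10^-9 M [3H]estradiol, 18 h at 4 °C, Tris/EDTA buffer (0.01 M, pH 7.5). Unbound ligand was removed with dextran-coated charcoal (90 min, 4 °C) and supernatant radioactivity counted. Six competitor concentrations gave 10–90% bound. From semilog plots, RBA = ratio of molar concentrations of estradiol to compound giving 50% decrease in binding, ×100.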

Rattus norvegicus [2] = species: Rattus norvegicus; assay: Number of DMBA-induced mammary carcinoma tumors in rats at 1.8 mg dose; assay type: functional
In short: (§1)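 DMBA-induced tumors in Sprague-Dawley rats, entered when tumor area exceeded 140 mm². Dose per kg was given sc in olive oil, daily Monday to Thursday with a double dose Friday. Tumors were measured by calipers twice weekly. Tumor number was counted at the start of the test. Complete remission meant the tumor was no longer palpable. Partial remission meant reduction to ≤50% of initial size. New tumor appearance was recorded.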

[3] = target: T1, Estrogen receptor (Mus musculus) (UniProt O08537+P19785); assay: Uterotrophic activity in mice as uterus dry weight (mg)/body weight (g) *100 at 1 ug dose; assay type: functional, tissue-based
T1 sequence (O08537 whole entry, looked up): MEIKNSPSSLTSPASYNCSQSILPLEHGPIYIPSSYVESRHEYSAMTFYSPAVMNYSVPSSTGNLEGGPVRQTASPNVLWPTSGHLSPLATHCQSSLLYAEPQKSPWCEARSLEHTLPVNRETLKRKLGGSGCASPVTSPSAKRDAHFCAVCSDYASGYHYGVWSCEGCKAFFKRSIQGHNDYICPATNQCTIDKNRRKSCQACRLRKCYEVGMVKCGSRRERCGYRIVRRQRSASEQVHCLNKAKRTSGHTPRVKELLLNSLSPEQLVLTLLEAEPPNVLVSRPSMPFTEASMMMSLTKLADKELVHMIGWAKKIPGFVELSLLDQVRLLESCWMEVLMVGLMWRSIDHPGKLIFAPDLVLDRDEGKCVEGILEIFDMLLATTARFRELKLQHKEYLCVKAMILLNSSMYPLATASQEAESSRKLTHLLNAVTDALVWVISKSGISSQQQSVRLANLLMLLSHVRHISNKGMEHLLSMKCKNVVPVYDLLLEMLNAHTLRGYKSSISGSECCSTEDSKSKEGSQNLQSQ
T1 sequence (P19785 whole entry, looked up): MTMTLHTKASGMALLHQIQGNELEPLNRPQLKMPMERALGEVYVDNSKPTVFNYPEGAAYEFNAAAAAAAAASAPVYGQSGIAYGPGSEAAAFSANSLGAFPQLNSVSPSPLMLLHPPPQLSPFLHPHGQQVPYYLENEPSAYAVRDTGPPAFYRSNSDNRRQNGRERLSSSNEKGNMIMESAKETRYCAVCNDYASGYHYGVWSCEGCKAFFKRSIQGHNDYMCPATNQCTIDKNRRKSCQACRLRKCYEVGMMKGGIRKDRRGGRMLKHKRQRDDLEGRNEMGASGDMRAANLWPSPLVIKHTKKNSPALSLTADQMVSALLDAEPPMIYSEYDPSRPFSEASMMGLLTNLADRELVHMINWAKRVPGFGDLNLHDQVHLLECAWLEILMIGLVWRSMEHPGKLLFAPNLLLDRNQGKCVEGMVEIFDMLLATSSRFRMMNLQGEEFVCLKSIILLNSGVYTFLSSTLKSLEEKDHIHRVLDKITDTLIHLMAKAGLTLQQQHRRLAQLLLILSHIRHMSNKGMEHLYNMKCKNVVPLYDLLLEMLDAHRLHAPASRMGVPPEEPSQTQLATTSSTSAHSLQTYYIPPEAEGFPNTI
In short: (§2)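 Immature 19-day-old female NMRI mice, groups of 10. Compound dose per animal in olive oil (50 µL) sc on 3 consecutive days. Mice were killed 24 h after the last injection. Uteri were Bouin-fixed 20 h, cleaned, washed with alcoholic LiCl, and dried at 100 °C for 24 h. Effect = uterine dry weight (mg)/body weight (g) ×100; mean ± SD.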

Rattus norvegicus [4] = species: Rattus norvegicus; assay: Percent unchanged DMBA-induced mammary carcinoma tumors in rats at 1.8 mg dose; assay type: functional
In short: (§3)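 Female Sprague-Dawley rats, 50 days old, given a single 20 mg DMBA dose in 1 mL olive oil by gavage. Rats were palpated twice weekly from day 30, and those without tumors by day 70 were discarded. Rats were randomized once tumor area exceeded 140 mm². Drug dose was per kg in olive oil (1 mL/kg) sc, single dose Mon–Thu and double dose Fri. Tumor area (caliper, two perpendicular axes) and body weight were measured twice weekly.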

[5] = target: T1, Estrogen receptor (Mus musculus); assay: Anti-uterotrophic activity in mice as uterus dry weight (mg)/body weight (g) *100 at 25 ug dose; assay type: functional, tissue-based
In short: (§4)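 Immature female NMRI mice, 19 days old, groups of 10, given sc injections on 3 consecutive days. Each injection held 0.4 μg estrone plus the indole dose per animal, in olive oil (50 μL). Killed 24 h after the last injection. Uteri were fixed in Bouin solution, washed, and dried 24 h at 100 °C. Read-out was uterine dry weight (mg)/body weight (g) × 100, mean ± SD.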

[6] = target: T1, Estrogen receptor (Mus musculus); assay: Anti-uterotrophic activity in mice as uterus dry weight (mg)/body weight (g) *100 at 1 ug dose; assay type: functional, tissue-based; in short: as §4
Rattus norvegicus [7] = species: Rattus norvegicus; assay: Partial remission (%) of DMBA-induced mammary carcinoma tumors in rats at 1.8 mg dose; assay type: functional; in short: as §1
Rattus norvegicus [8] = species: Rattus norvegicus; assay: Formation of new DMBA-induced mammary carcinoma tumors in rats at 1.8 mg dose; assay type: functional; in short: as §1
[9] = target: T1, Estrogen receptor (Mus musculus); assay: Uterotrophic activity in mice as uterus dry weight (mg)/body weight (g) *100 at 5 ug dose; assay type: functional, tissue-based; in short: as §2
Rattus norvegicus [10] = species: Rattus norvegicus; assay: (§5) Change in DMBA-induced mammary carcinoma tumor area in rats at 1.8 mg dose; assay type: functional
In short: (§6)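 Female Sprague-Dawley rats got one 20 mg DMBA dose by gavage at 50 days old and were palpated twice weekly from day 30. Rats were randomized once tumor area exceeded 140 mm². Dose (per kg) was given sc in olive oil, once daily Monday to Thursday and doubled on Friday. Tumor area was taken from caliper measurements of two perpendicular axes, twice weekly. Change per animal is given as median % and range.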

Rattus norvegicus [11] = species: Rattus norvegicus; assay: Change in body weight of DMBA-induced mammary carcinoma tumor bearing rats at 1.8 mg dose; assay type: functional
In short: (§7)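 DMBA-induced tumor-bearing Sprague-Dawley rats (20 mg DMBA by gavage at 50 days old), randomized when tumor area exceeded 140 mm². Dose per kg was given sc in olive oil, single dose daily Monday to Thursday, double dose Friday. Body weight was measured twice weekly. Read-out was % change in body weight.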

Rattus norvegicus [12] = species: Rattus norvegicus; assay: Change in DMBA-induced mammary carcinoma tumor area in rats at 1.8 mg dose; 47-510; assay type: functional; in short: as §6
[13] = target: T1, Estrogen receptor (Mus musculus); assay: Percentage inhibition of uterotrophic activity at 1 ug dose; assay type: functional
In short: (§8)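 Antiuterotrophic test in immature 19-day-old female NMRI mice (n=10), dosed sc on 3 consecutive days with 0.4 µg estrone per animal per day plus compound in olive oil. Uterine dry weight/body weight ×100 was read 24 h after the last dose. Inhibition % = 100 − [(E_S,T − E_V)/(E_S − E_V)]×100.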

[14] = target: T1, Estrogen receptor (Mus musculus); assay: Uterotrophic activity in mice as uterus dry weight (mg)/body weight (g) *100 at 25 ug dose; assay type: functional, tissue-based; in short: as §2
[15] = target: T1, Estrogen receptor (Mus musculus); assay: Uterotrophic activity in mice as uterus dry weight (mg)/body weight (g) *100 at 0.2 ug dose; assay type: functional, tissue-based; in short: as §2
[16] = target: T1, Estrogen receptor (Mus musculus); assay: Anti-uterotrophic activity in mice as uterus dry weight (mg)/body weight (g) *100 at 125 ug dose; assay type: functional, tissue-based; in short: as §4
[17] = target: T1, Estrogen receptor (Mus musculus); assay: Percentage inhibition of uterotrophic activity at 25 ug dose; assay type: functional; in short: as §8
[18] = target: T1, Estrogen receptor (Mus musculus); assay: Percentage inhibition of uterotrophic activity at 5 ug dose; assay type: functional; in short: as §8
Rattus norvegicus [19] = species: Rattus norvegicus; assay: as §5; assay type: functional; in short: as §6; remark: listed apart in the source
[20] = target: T1, Estrogen receptor (Mus musculus); assay: Percentage inhibition of uterotrophic activity at 125 ug dose; assay type: functional; in short: as §8
Rattus norvegicus [21] = species: Rattus norvegicus; assay: Percent progressive DMBA-induced mammary carcinoma tumors in rats at 1.8 mg dose; assay type: functional; in short: as §3
[22] = target: T1, Estrogen receptor (Mus musculus); assay: Anti-uterotrophic activity in mice as uterus dry weight (mg)/body weight (g) *100 at 5 ug dose; assay type: functional, tissue-based; in short: as §4
Rattus norvegicus [23] = species: Rattus norvegicus; assay: Change in DMBA-induced mammary carcinoma tumor area in rats at 2 mg dose; -100-231; assay type: functional; in short: as §6
Rattus norvegicus [24] = species: Rattus norvegicus; assay: Partial remission (%) of DMBA-induced mammary carcinoma tumors in rats; assay type: functional; in short: as §1
[25] = target: T1, Estrogen receptor (Mus musculus); assay: Uterotrophic activity in mice as uterus dry weight (mg)/body weight (g) *100 at 125 ug dose; assay type: functional, tissue-based; in short: as §2
Rattus norvegicus [26] = species: Rattus norvegicus; assay: Change in DMBA-induced mammary carcinoma tumor area in rats at 2 mg dose; assay type: functional; in short: as §6
Rattus norvegicus [27] = species: Rattus norvegicus; assay: Complete remission (%) of DMBA-induced mammary carcinoma tumors in rats at 2 mg dose; assay type: functional; in short: as §1
Rattus norvegicus [28] = species: Rattus norvegicus; assay: Number of DMBA-induced mammary carcinoma tumors in rats at 2 mg dose; assay type: functional; in short: as §1
Rattus norvegicus [29] = species: Rattus norvegicus; assay: Percent progressive DMBA-induced mammary carcinoma tumors in rats at 2 mg dose; assay type: functional; in short: as §3
Rattus norvegicus [30] = species: Rattus norvegicus; assay: Percent unchanged DMBA-induced mammary carcinoma tumors in rats at 2 mg dose; assay type: functional; in short: as §3
Rattus norvegicus [31] = species: Rattus norvegicus; assay: Formation of new DMBA-induced mammary carcinoma tumors in rats at 2 mg dose; assay type: functional; in short: as §1
Rattus norvegicus [32] = species: Rattus norvegicus; assay: Change in body weight of DMBA-induced mammary carcinoma tumor bearing rats at 2 mg dose; assay type: functional; in short: as §7

CCn1c(-c2cccc(O)c2)cc2ccc(O)cc21
RBA [1]: 1.7

CCn1c(-c2ccc(O)cc2)c(C)c2ccc(O)cc21
RBA [1]: 33

CCCn1c(-c2ccc(OC(C)=O)cc2)c(C)c2cc(OC(C)=O)ccc21
No. of tumors (Rattus norvegicus [2]): 34 | Uterotrophic effect [3]: 21.7 | Static tumors (Rattus norvegicus [4]): 30% | Anti-uterotrophic effect [5]: 29.8 | Anti-uterotrophic effect [6]: 45.2 | Partial remission (Rattus norvegicus [7]): 8% | New tumors (Rattus norvegicus [8]): 27 | Uterotrophic effect [9]: 23 | Change of tumor area (Rattus norvegicus [10]): 198% | Change of body weight (Rattus norvegicus [11]): 2% | Change of tumor area (Rattus norvegicus [12]): 47% | inhibition [13]: 24% | Uterotrophic effect [14]: 28.5 | Uterotrophic effect [15]: 16.7 | Anti-uterotrophic effect [16]: 29.3 | inhibition [17]: 66% | inhibition [18]: 37% | Change of tumor area (Rattus norvegicus [19]): 198% | inhibition [20]: 67% | Progressed tumors (Rattus norvegicus [21]): 55% | Anti-uterotrophic effect [22]: 40.3

CCc1c(-c2ccc(OC(C)=O)cc2)n(CC)c2cc(OC(C)=O)ccc12
Uterotrophic effect [3]: 36.2 | Change of tumor area (Rattus norvegicus [23]): -100% | Partial remission (Rattus norvegicus [24]): 13% | Uterotrophic effect [25]: 44.7 | Uterotrophic effect [9]: 45.6 | Change of tumor area (Rattus norvegicus [26]): -95% | Complete remission (Rattus norvegicus [27]): 74% | No. of tumors (Rattus norvegicus [28]): 36 | Uterotrophic effect [14]: 46.4 | Uterotrophic effect [15]: 25.5 | Progressed tumors (Rattus norvegicus [29]): 8% | Static tumors (Rattus norvegicus [30]): 5% | New tumors (Rattus norvegicus [31]): 3 | Change of body weight (Rattus norvegicus [32]): -13%

CCc1c(-c2ccc(O)cc2)[nH]c2cc(O)ccc12
RBA [1]: 0.13

CCCCCn1c(-c2ccc(O)cc2)c(C)c2cc(O)ccc21
RBA [1]: 2.3

Oc1ccc(-c2cc3ccc(O)cc3[nH]2)cc1
RBA [1]: 0.01

CCCc1c(-c2ccc(O)cc2)n(CCC)c2ccc(O)cc12
RBA [1]: 1.7

CCc1c(-c2ccc(O)cc2)n(CC)c2cc(O)ccc12
RBA [1]: 21

CCn1c(-c2cccc(O)c2)c(C)c2cc(O)ccc21
RBA [1]: 2.2

Cc1c(-c2ccc(O)cc2)[nH]c2cc(O)ccc12
RBA [1]: 0.06

Reference: ChEMBL document CHEMBL1122517, “2-Phenylindoles. Relationship between structure, estrogen receptor affinity, and mammary tumor inhibiting activity in the rat” (1984)
